From ChEMBL document CHEMBL1147285, “A mammalian cell agar-diffusion assay for the detection of toxic compounds” (J Nat Prod, 1989)
Activity calls are given as the source filed them. The calls are words filed in the database; no cut-off is given here. Numbered stars: 1 amine (or outer) side, 2 acyl side, 3 side chain; on linkers, the order of the positions; unused ones are H or OH. Bridge positions count the residues as written; N and C are the ends. Square brackets hold non-standard residues; d marks the D form. Peptide text beside a SMILES is read from it. I, II: the chains in the order shown. Actinocin(1to9) = Cc1c2oc3c(C)ccc(C(=O)[*:2])c3nc-2c(C(=O)[*:1])c(N)c1=O; NMeV = CN[C@H](C(=O)O)C(C)C; Sar = CNCC(=O)O

How the values were obtained:
HT-29 [1] = experiment: Antiproliferative activity against human HT-29 cells after 96 hrs by MTT assay; type: functional, cell-based; details: HT-29, 96 h
HT-29 [2] = experiment: Antiproliferative activity against human HT-29 cells at 0.1 ug after 48 hrs by two-layer agar-diffusion method; type: functional; details: for zone of inhibition at 0.1 µg/disc: read-out: IZ
Procedure, shortened: (§1)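 Compound (0.01-10 µg) spotted on Si gel pieces, air-dried, placed face down on 1.5% Noble agar in PBS-growth medium (20:80) for 60 min diffusion. After removal, cells (2 X 10^6/ml) in 0.3% low-temperature agarose overlaid; 48 h incubation. Cytotoxic zones shown by MTT (5 mg/ml in growth medium) over agarose; absence of zone scored as not detected.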

P388 [3] = experiment: Antiproliferative activity against mouse P388 cells at 0.01 ug after 48 hrs by two-layer agar-diffusion method; type: functional; details: for zone of inhibition at 0.01 µg/disc: read-out: IZ; procedure, shortened: as §1
P388 [4] = experiment: Antiproliferative activity against mouse P388 cells at 1 ug after 48 hrs by two-layer agar-diffusion method; type: functional; details: read-out: IZ; procedure, shortened: as §1
HT-29 [5] = experiment: Antiproliferative activity against human HT-29 cells at 10 ug after 48 hrs by two-layer agar-diffusion method; type: functional, cell-based; procedure, shortened: as §1
P388 [6] = experiment: Antiproliferative activity against mouse P388 cells after 48 hrs by MTT assay; type: functional, cell-based; details: P388, 48 h
Procedure, shortened: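 Uncloned P-388 in RPMI 1640 + 10% horse serum, gentamicin 50 µg/ml; 200-µl cultures at 1 X 10' cells/ml with or without drug, 48 h exposure. MTT (5 mg/ml in medium, 75 µl) added for 90 min, formazan read at 570 nm; absorbance normalized to untreated wells; IC50 by linear regression of logit-transformed data.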

HT-29 [7] = experiment: Antiproliferative activity against human HT-29 cells at 1 ug after 48 hrs by two-layer agar-diffusion method; type: functional; details: for zone of inhibition at 1 µg/disc: read-out: IZ; procedure, shortened: as §1
HT-29 [8] = experiment: Antiproliferative activity against human HT-29 cells at 0.01 ug after 48 hrs by two-layer agar-diffusion method; type: functional; details: for zone of inhibition at 0.01 µg/disc: read-out: IZ; procedure, shortened: as §1
P388 [9] = experiment: Antiproliferative activity against mouse P388 cells at 0.1 ug after 48 hrs by two-layer agar-diffusion method; type: functional; details: for zone of inhibition at 0.1 µg/disc: read-out: IZ; procedure, shortened: as §1
HT-29 [10] = experiment: Antiproliferative activity against human HT-29 cells at 5 ug after 48 hrs by two-layer agar-diffusion method; type: functional; details: read-out: IZ; procedure, shortened: as §1
P388 [11] = experiment: Antiproliferative activity against mouse P388 cells at 5 ug after 48 hrs by two-layer agar-diffusion method; type: functional; details: read-out: IZ; procedure, shortened: as §1

| Compound | IC50 (HT-29 [1]) | Activity (HT-29 [2]) | Activity (P388 [3]) | zone of inhibition at 1 µg/disc (P388 [4]) [mm] | Activity (HT-29 [5]) | IC50 (P388 [6]) | Activity (HT-29 [7]) | Activity (HT-29 [8]) | zone of inhibition at 0.1 µg/disc (P388 [9]) [mm] | zone of inhibition at 1 µg/disc (HT-29 [7]) [mm] | zone of inhibition at 0.1 µg/disc (HT-29 [2]) [mm] | zone of inhibition at 0.01 µg/disc (P388 [3]) [mm] | zone of inhibition at 0.01 µg/disc (HT-29 [8]) [mm] | zone of inhibition at 5 µg/disc (HT-29 [10]) [mm] | zone of inhibition at 5 µg/disc (P388 [11]) [mm] | Activity (P388 [9]) |
| --- | --- | --- | --- | --- | --- | --- | --- | --- | --- | --- | --- | --- | --- | --- | --- | --- |
| COc1cc(NS(C)(=O)=O)ccc1Nc1c2ccccc2nc2ccccc12 [AMSACRINE] | 559 nM | inactive | inactive | 20 | inactive | 229 nM | inactive | inactive | 10 |  |  |  |  |  |  |  |
| Nc1ncn([C@@H]2O[C@H](CO)[C@@H](O)[C@H]2O)c(=O)n1 [AZACITIDINE] | 3800 nM | inactive | inactive | 30 |  | 5000 nM |  | inactive | 12.5 | 20 |  |  |  |  |  |  |
| COc1cc2c(c(OC)c1OC)-c1ccc(OC)c(=O)cc1[C@@H](NC(C)=O)CC2 [COLCHICINE] |  |  |  | > 40 |  | 24 nM |  |  | 40 | > 40 | 40 | 17.5 | 25 |  |  |  |
| C=C1C(=O)O[C@H]2C[C@@H]1C(OC(C)=O)C/C(C)=C/CC/C(C)=C/CC[C@@]2(C)O (stereo partly drawn) [CRASSIN ACETATE] | 0.26 µg/mL |  |  | 9 |  | 1 µg/mL |  |  |  |  |  |  |  | 17 | 20 |  |
| Nc1ccn([C@@H]2O[C@H](CO)[C@@H](O)[C@@H]2O)c(=O)n1 [CYTARABINE] | 66 nM | inactive |  | > 40 | inactive | 1230 nM | inactive | inactive | 20 |  |  | 10 |  |  |  |  |
| Cc1c2oc3c(C)ccc(C(=O)N[C@@H]4C(=O)N[C@H](C(C)C)C(=O)N5CCC[C@H]5C(=O)N(C)CC(=O)N(C)[C@@H](C(C)C)C(=O)O[C@@H]4C)c3nc-2c(C(=O)N[C@@H]2C(=O)N[C@H](C(C)C)C(=O)N3CCC[C@H]3C(=O)N(C)CC(=O)N(C)[C@@H](C(C)C)C(=O)O[C@@H]2C)c(N)c1=O [DACTINOMYCIN] (I: T[dV]P[Sar][NMeV] / II: T[dV]P[Sar][NMeV]; ester I:1-I:C, II:1-II:C; linker I:N-II:N via Actinocin(1to9)) | 223 nM | inactive | inactive | 5 | inactive | 0.2 nM | inactive | inactive |  |  |  |  |  |  |  | inactive |
| COc1cccc2c1C(=O)c1c(O)c3c(c(O)c1C2=O)C[C@@](O)(C(C)=O)C[C@@H]3O[C@H]1C[C@H](N)[C@H](O)[C@H](C)O1 [DAUNORUBICIN] | 133 nM | inactive |  | 20 |  | 28 nM |  | inactive | 12.5 | 5 |  | 10 |  |  |  |  |
| COc1cccc2c1C(=O)c1c(O)c3c(c(O)c1C2=O)C[C@@](O)(C(=O)CO)C[C@@H]3O[C@H]1C[C@H](N)[C@H](O)[C@H](C)O1 [DOXORUBICIN] | 37 nM | inactive |  | 25 |  | 74 nM |  | inactive | 17.5 | 5 |  | 5 |  |  |  |  |
| CC[C@H]1CN2CCc3cc(OC)c(OC)cc3[C@@H]2C[C@@H]1C[C@H]1NCCc2cc(OC)c(OC)cc21 [EMETINE] | 33 nM |  |  | > 40 |  | 7 nM |  | inactive | 40 | 35 | 25 | 20 |  |  |  |  |
| O=c1[nH]cc(F)c(=O)[nH]1 [FLUOROURACIL] | 690 nM | inactive | inactive | > 40 | inactive | 609 nM | inactive | inactive | 15 |  |  |  |  |  |  |  |
| CN(Cc1cnc2nc(N)nc(N)c2n1)c1ccc(C(=O)N[C@@H](CCC(=O)O)C(=O)O)cc1 [METHOTREXATE] | 4400 nM | inactive | inactive | 40 | inactive | 66 nM | inactive | inactive | 27.5 |  |  |  |  |  |  |  |
| CO[C@@]12[C@H](COC(N)=O)C3=C(C(=O)C(C)=C(N)C3=O)N1C[C@@H]1N[C@@H]12 [MITOMYCIN] | 99 nM | inactive | inactive | 25 |  | 3000 nM |  | inactive | 5 | 10 |  |  |  |  |  |  |
| CO[C@H](C(=O)[C@@H](O)[C@@H](C)O)[C@@H]1Cc2cc3cc(O[C@H]4C[C@@H](O[C@@H]5C[C@@H](O)[C@H](O)[C@@H](C)O5)[C@H](O)[C@@H](C)O4)c(C)c(O)c3c(O)c2C(=O)[C@H]1O[C@H]1C[C@@H](O[C@@H]2C[C@@H](O)[C@@H](O[C@@H]3C[C@](C)(O)[C@H](O)[C@@H](C)O3)[C@@H](C)O2)[C@H](O)[C@@H](C)O1 [PLICAMYCIN] | 33 nM |  | inactive | 30 |  | 111 nM |  | inactive | 15 | 25 | 15 |  |  |  |  |  |
| COc1cc([C@@H]2c3cc4c(cc3[C@H](O)[C@H]3COC(=O)[C@H]23)OCO4)cc(OC)c1OC [PODOFILOX] | 11 nM |  |  | 40 |  | 5.9 nM |  |  | 32.5 | > 40 | > 40 | 12.5 | 25 |  |  |  |
| Nc1nc2[nH]cnc2c(=S)[nH]1 [THIOGUANINE] | 1240 nM | inactive |  | > 40 | inactive | 300 nM | inactive | inactive | > 40 |  |  | > 40 |  |  |  |  |
| CC[C@]1(O)C[C@@H]2CN(CCc3c([nH]c4ccccc34)[C@@](C(=O)OC)(c3cc4c(cc3OC)N(C)[C@H]3[C@@](O)(C(=O)OC)[C@H](OC(C)=O)[C@]5(CC)C=CCN6CC[C@]43[C@@H]65)C2)C1 [VINBLASTINE] | 4 nM |  |  | > 40 |  | 0.7 nM |  |  | 32.5 | 40 | 25 | 12.5 | 10 |  |  |  |
| CC[C@]1(O)C[C@H]2CN(CCc3c([nH]c4ccccc34)[C@@](C(=O)OC)(c3cc4c(cc3OC)N(C=O)[C@H]3[C@@](O)(C(=O)OC)[C@H](OC(C)=O)[C@]5(CC)C=CCN6CC[C@]43[C@@H]65)C2)C1 [VINCRISTINE] | 7 nM |  |  | > 40 |  | 1.2 nM |  | inactive | 32.5 | 30 | 15 | 12.5 |  |  |  |  |
